Data on one compound can be found in ChEMBL document CHEMBL4808178 (J Med Chem, 2021).

The structures appear in SMILES notation. Active and inactive are the calls of the source. No cut-off for these calls is given here.

As usually defined, the IC50 is the concentration at which inhibition is half-maximal. For orientation: inhibition means the relative decrease from the control value, in per cent.

For data set [1], the system named is HCT-116. Put plainly: Induction of apoptosis in human HCT116 cells assessed as upregulation of cleaved caspase 3 level at 20 uM incubated for 24 hrs by Western blot analysis. The data set is classed as functional, cell-based. The procedure, abridged: (§1)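 HCT-116 cells at 2 × 10⁵ cells/mL in DMEM/10% FBS, grown 12 h at 37 °C, then treated 24 h (vehicle DMSO). Lysates quantified by BCA, run on 10% SDS-PAGE, PVDF transfer, blocked in 5% milk/TBST, primary antibodies 4 °C overnight, HRP secondary 2 h, chemiluminescent detection; normalized to β-actin, n = 3.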
(In western blotting, separated proteins are transferred to a membrane and probed.)

Data set [2] deals with T1, Aldehyde dehydrogenase 1A1 (Homo sapiens, UniProt P00352).
T1 sequence (P00352 whole entry): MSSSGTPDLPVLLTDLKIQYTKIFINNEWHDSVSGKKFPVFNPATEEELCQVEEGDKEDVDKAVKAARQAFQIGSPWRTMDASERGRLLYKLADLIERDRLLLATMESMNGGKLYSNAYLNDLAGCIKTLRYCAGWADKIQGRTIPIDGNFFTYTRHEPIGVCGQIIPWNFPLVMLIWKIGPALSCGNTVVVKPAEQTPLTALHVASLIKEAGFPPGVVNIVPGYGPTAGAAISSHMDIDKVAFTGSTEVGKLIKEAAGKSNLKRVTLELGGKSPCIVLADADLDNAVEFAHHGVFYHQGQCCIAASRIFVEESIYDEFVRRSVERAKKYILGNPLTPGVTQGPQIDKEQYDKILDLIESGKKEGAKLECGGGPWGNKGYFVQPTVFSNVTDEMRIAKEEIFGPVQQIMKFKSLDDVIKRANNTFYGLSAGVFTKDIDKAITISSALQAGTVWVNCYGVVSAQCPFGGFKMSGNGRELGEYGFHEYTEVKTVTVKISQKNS
Briefly: (§2) Inhibition of human ALDH1A1 incubated for 2 hrs.

Data set [3] concerns the target T2, Aldehyde dehydrogenase 1A1 (Homo sapiens) (UniProt P00352).
T2 sequence (whole entry): T1 sequence (P00352 whole entry)
Described as §2.

Data set [4] in a line: Toxicity in BALB/c mouse xenografted with human HCT116 cells assessed as effect on heart tissue at 60 to 90 mg/kg, po administered twice daily for 4 weeks and measured every 3 days by HE staining based assay. To be noted: in vivo, 672 h, dose 60-90 mg/kg. It counts as organism-based, HCT-116. The procedure, abridged: (§3)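 Male 5-week BALB/c nude mice (16−18 g), 0.2 mL of 5 × 10⁷ cells/mL HCT-116 injected into right armpit; at ~100 mm³ randomized, 5/group; intragastric 60 or 90 mg/kg twice daily for 4 weeks; tumor volume and body weight every 3 days; after sacrifice heart, liver, spleen, lung, kidney HE-stained.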
A general note: Xenograft models place foreign cells or tissue in a host animal.

Data set [5] relates to HCT-116. Briefly: Effect on Wnt/beta-Catenin signaling in human HCT116 cells assessed as reduction in cyclin-D1 mRNA level at 20 uM after 24 hrs by RT-qPCR analysis. It counts as functional, cell-based. The procedure, abridged: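 HCT-116 cells treated 24 h; total RNA by TRIZOL, one-step RT-qPCR: 55 °C 10 min, 95 °C 1 min, then 39 cycles of 95 °C 10 s and 60 °C 30 s, with melting-curve and no-template controls. β-Actin as internal standard; relative expression by 2^−ΔΔCt, mean ± SD (n = 3).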
(In general: Quantitative PCR measures a nucleic acid by following its amplification.)

In data set [6] the test system is HCT-116. Put plainly: Induction of apoptosis in human HCT116 cells assessed as early apoptotic cells at 10 uM after 24 hrs by annexin V-FITC/propidium iodide staining based flow cytometry (reference value: 1%). It counts as functional.
A short description of data set [7]: Toxicity in BALB/c mouse xenografted with human HCT116 cells assessed as effect on spleen tissue at 60 to 90 mg/kg, po administered twice daily for 4 weeks and measured every 3 days by HE staining based assay. It counts as organism-based, HCT-116. Particulars: in vivo, 672 h, dose 60-90 mg/kg. The procedure, abridged: as §3
The test system of data set [8] is HCT-116. Put plainly: Induction of apoptosis in human HCT116 cells assessed as increase in Cyt c protein expression at 20 uM incubated for 24 hrs by Western blot analysis. It counts as functional, cell-based. The method, boiled down:
as §1

For data set [9], the target named is Epidermal growth factor receptor (Homo sapiens) (UniProt P00533). Briefly: Inhibition of EGFR (unknown origin) assessed as residual activity at 1 uM relative to control. The procedure, abridged:
(§4)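 Single-concentration screen at 1 μmol/L against a panel of 208 kinases, run as a commercial service; activity expressed relative to control.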

Data set [10] has as its system HCT-116. Put plainly: Inhibition of cell stemness in human HCT116 cells assessed as reduction in OCT4 mRNA transcription levels at 20 uM after 24 hrs by RT-qPCR analysis. The data set is classed as functional, cell-based. The procedure, abridged:
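Sorted ALDH⁺ HCT-116 cells treated 24 h; TRIZOL RNA, one-step RT-qPCR (RT 10 min 55 °C; 95 °C 1 min; 39 cycles 95 °C 10 s/60 °C 30 s) with melting-curve check; β-actin reference; fold change by 2^−ΔΔCt; t test, mean ± SD, n = 3.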

Data set [11] concerns HCT-116. Put plainly: Inhibition of cell stemness in human HCT116 cells assessed as morphological alterations at 5 uM after 10 days by microscopic analysis. Particulars: time 10.0 day. It counts as functional, cell-based. The procedure, abridged:
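Sorted ALDH⁺ HCT-116 cells, 800/well, in serum-free DMEM with B27 (1:50), EGF 20 ng/mL, β-FGF 10 ng/mL; co-incubated with compound (5 μM) or DMSO vehicle for 10 days; sphere number, diameter and morphology scored from microscopy images; mean ± SD, n = 3.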

In data set [12] the test system is HCT-116. Briefly: Cytotoxicity against human HCT-116 cells assessed as reduction in cell viability incubated for 72 hrs by MTT assay. It counts as functional, cell-based. To be noted: HCT-116, 72 h. The procedure, abridged:
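About 5 × 10³ cells/well, seeded overnight at 37 °C, 5% CO₂, in DMEM or RPMI-1640 with 10% FBS and antibiotics. DMSO-dissolved compounds diluted in medium, exposure 72 h.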

Data set [13] deals with HCT-116. Put plainly: Induction of apoptosis in human HCT116 cells assessed as necrotic cells at 5 uM after 24 hrs by annexin V-FITC/propidium iodide staining based flow cytometry (reference value: 5.6%). The data set is classed as functional.
The test system of data set [14] is HCT-116. Put plainly: Induction of apoptosis in human HCT116 cells assessed as viable cells at 20 uM after 24 hrs by annexin V-FITC/propidium iodide staining based flow cytometry (reference value: 88.3%). It counts as functional. To be noted: read-out: Activity.
Data set [15] has as its target Dual specificity protein kinase CLK2 (Homo sapiens, UniProt P49760). Briefly: Inhibition of CLK2 (unknown origin) assessed as residual activity at 1 uM relative to control. The method, boiled down:
as §4

In data set [16] the test system is HCT-116. Briefly: Induction of apoptosis in human HCT116 cells assessed as upregulation of cleaved caspase 9 level at 20 uM incubated for 24 hrs by Western blot analysis. It counts as functional, cell-based. The procedure, abridged: as §1
In data set [17] the test system is HCT-116. Briefly: Induction of apoptosis in human HCT116 cells assessed as viable cells at 10 uM after 24 hrs by annexin V-FITC/propidium iodide staining based flow cytometry (reference value: 88.3%). The data set is classed as functional. To be noted: read-out: Activity.
The test system of data set [18] is HCT-116. Briefly: Induction of apoptosis in human HCT116 cells assessed as reduction in Bcl2 protein expression at 20 uM incubated for 24 hrs by Western blot analysis. The data set is classed as functional, cell-based. The procedure, abridged:
as §1

Data set [19] is described as follows: Toxicity in BALB/c mouse xenografted with human HCT116 cells assessed as effect on kidney tissue at 60 to 90 mg/kg, po administered twice daily for 4 weeks and measured every 3 days by HE staining based assay. The data set is classed as organism-based, HCT-116. Particulars: in vivo, 672 h, dose 60-90 mg/kg. The method, boiled down:
as §3

In data set [20] the target is T2, Aldehyde dehydrogenase 1A1 (Homo sapiens). Put plainly: Inhibition of ALDH1A1 in human HCT116 cells at 5 uM after 24 hrs by aldefluor staining based fluorescence analysis. The data set is classed as cell-based. To be noted: HCT-116. The procedure, abridged: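 HCT-116 cells, 2 × 10⁵/well, grown overnight at 37 °C, 5% CO₂, then treated 24 h (vehicle DMSO). Aldefluor staining read in FITC channel by FACS for proportion of ALDH⁺ cells; DEAB-pretreated cells set baseline fluorescence.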

Sequence of Dual specificity protein kinase CLK2 (P49760 whole entry, looked up): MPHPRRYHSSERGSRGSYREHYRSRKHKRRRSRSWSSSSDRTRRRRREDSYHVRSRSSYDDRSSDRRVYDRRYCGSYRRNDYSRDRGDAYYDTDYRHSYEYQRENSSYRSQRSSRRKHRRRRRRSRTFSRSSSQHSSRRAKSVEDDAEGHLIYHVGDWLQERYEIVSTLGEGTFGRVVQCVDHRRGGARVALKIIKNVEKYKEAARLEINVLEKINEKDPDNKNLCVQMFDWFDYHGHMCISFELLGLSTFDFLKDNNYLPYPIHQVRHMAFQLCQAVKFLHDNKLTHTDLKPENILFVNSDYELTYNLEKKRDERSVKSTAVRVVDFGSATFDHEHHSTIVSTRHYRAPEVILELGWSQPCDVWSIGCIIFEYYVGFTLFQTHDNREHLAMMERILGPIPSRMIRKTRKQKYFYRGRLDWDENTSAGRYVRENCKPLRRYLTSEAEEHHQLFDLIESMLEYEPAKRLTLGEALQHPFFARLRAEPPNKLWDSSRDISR
Sequence of Epidermal growth factor receptor (Homo sapiens) (P00533 whole entry): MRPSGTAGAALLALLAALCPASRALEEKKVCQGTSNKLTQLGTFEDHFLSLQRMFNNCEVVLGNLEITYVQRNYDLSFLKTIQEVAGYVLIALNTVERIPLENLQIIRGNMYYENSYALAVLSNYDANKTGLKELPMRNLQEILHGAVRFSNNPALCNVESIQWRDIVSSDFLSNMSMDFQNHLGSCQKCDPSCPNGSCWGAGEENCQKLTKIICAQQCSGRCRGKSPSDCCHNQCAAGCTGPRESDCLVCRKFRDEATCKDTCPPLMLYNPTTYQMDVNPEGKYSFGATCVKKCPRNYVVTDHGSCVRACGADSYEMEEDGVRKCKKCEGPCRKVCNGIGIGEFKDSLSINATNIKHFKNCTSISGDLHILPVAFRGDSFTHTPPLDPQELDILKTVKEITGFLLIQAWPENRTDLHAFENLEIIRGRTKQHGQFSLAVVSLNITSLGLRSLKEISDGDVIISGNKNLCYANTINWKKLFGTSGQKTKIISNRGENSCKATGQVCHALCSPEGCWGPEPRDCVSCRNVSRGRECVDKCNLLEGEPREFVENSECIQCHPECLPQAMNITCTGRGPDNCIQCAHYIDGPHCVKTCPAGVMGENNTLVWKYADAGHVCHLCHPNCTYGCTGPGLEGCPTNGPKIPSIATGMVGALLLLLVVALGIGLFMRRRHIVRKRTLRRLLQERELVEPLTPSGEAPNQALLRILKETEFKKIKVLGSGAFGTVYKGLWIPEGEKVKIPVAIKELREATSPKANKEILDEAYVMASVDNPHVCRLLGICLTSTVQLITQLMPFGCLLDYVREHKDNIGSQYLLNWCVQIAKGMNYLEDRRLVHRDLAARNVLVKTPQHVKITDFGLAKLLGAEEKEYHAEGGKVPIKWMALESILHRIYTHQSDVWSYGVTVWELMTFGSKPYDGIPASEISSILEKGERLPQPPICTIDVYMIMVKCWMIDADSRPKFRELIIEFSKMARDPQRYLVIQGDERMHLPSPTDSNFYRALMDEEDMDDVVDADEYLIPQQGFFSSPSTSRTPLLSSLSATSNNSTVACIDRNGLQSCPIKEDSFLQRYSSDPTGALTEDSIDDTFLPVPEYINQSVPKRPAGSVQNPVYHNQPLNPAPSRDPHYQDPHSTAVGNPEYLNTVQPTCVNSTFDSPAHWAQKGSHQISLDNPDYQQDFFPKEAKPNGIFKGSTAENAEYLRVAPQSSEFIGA

With `O=C(NCCO)c1ccc2c(c1)nc(Nc1cccc(Cl)c1)c1ccncc12`, the result in the data set with HCT-116 [1], in the data set with HCT-116 [5], in the data set on HCT-116 [8], with HCT-116 [16] and in the data set on HCT-116 [18] was Active. For the same compound, the 50% inhibitory concentration (IC50) turned out to be 100 nM in data set [2] and 3070 nM in the data set with HCT-116 [12]. Moreover, the inhibition result is “Dose-Dependent Effect” in data set [3] and 77% in data set [20]. The Activity result in data set [4] was “Non-Toxic”; with HCT-116 [6], 12.6%; in [7], “Non-Toxic”; in data set [9], 34.1%; in the data set with HCT-116 [13], 7%; in data set [15] it was 22.1%. The Activity result in data set [19] is listed as “Non-Toxic”. The inhibition entry in the data set on HCT-116 [10] and with HCT-116 [11] was “Active” throughout. Also, the viability at 20 µM in the data set with HCT-116 [14] is 36%. For the same compound, the viability at 10 µM with HCT-116 [17] came to 56.4%.
